Results published in ChEMBL document CHEMBL2346522, “Rational design of apoptosis signal-regulating kinase 1 inhibitors: discovering novel structural scaffold” (Eur J Med Chem, 2013).

Tests used:
[1] = target: T1, Aurora kinase A (Homo sapiens) (UniProt O14965); assay: Inhibition of human Aurora A using Kemptide as substrate assessed as residual activity at 10 uM incubated for 10 mins prior to ATP addition measured after 20 mins by liquid scintillation counting analysis
T1 sequence (whole entry): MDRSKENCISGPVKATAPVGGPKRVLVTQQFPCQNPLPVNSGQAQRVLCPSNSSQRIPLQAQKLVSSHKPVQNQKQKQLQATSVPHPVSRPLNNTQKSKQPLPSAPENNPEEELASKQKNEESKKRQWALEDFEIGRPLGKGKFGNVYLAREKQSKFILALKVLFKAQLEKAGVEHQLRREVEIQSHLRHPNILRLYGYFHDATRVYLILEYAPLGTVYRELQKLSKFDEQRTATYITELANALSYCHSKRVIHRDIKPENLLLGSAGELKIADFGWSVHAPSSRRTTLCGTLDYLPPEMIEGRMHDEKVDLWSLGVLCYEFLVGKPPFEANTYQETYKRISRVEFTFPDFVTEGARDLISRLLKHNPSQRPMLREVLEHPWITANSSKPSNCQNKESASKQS

[2] = target: Mitogen-activated protein kinase 10 (Homo sapiens) (UniProt P53779); assay: Inhibition of human JNK3 using JNK3tide as substrate assessed as residual activity at 10 uM incubated for 10 mins prior to ATP addition measured after 20 mins by liquid scintillation counting analysis
Chain of Mitogen-activated protein kinase 10 (Homo sapiens) (P53779 whole entry): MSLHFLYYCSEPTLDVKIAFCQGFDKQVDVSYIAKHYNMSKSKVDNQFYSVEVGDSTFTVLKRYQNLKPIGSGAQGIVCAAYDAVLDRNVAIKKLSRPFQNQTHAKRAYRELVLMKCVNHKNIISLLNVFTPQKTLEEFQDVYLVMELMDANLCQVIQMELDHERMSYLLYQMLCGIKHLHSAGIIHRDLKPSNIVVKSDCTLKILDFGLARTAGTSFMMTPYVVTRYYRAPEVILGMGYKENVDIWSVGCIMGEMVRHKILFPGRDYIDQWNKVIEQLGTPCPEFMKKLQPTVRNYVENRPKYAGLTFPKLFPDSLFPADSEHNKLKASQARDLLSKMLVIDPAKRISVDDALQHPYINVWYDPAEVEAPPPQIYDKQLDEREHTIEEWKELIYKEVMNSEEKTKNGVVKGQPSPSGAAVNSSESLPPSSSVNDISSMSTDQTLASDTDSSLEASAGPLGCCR

[3] = target: T2, Mitogen-activated protein kinase kinase kinase 5 (Homo sapiens, UniProt Q99683); assay: Inhibition of human ASK1 using MBP as substrate incubated for 10 mins prior to ATP addition measured after 20 mins by liquid scintillation counting analysis
T2 sequence (Q99683 whole entry): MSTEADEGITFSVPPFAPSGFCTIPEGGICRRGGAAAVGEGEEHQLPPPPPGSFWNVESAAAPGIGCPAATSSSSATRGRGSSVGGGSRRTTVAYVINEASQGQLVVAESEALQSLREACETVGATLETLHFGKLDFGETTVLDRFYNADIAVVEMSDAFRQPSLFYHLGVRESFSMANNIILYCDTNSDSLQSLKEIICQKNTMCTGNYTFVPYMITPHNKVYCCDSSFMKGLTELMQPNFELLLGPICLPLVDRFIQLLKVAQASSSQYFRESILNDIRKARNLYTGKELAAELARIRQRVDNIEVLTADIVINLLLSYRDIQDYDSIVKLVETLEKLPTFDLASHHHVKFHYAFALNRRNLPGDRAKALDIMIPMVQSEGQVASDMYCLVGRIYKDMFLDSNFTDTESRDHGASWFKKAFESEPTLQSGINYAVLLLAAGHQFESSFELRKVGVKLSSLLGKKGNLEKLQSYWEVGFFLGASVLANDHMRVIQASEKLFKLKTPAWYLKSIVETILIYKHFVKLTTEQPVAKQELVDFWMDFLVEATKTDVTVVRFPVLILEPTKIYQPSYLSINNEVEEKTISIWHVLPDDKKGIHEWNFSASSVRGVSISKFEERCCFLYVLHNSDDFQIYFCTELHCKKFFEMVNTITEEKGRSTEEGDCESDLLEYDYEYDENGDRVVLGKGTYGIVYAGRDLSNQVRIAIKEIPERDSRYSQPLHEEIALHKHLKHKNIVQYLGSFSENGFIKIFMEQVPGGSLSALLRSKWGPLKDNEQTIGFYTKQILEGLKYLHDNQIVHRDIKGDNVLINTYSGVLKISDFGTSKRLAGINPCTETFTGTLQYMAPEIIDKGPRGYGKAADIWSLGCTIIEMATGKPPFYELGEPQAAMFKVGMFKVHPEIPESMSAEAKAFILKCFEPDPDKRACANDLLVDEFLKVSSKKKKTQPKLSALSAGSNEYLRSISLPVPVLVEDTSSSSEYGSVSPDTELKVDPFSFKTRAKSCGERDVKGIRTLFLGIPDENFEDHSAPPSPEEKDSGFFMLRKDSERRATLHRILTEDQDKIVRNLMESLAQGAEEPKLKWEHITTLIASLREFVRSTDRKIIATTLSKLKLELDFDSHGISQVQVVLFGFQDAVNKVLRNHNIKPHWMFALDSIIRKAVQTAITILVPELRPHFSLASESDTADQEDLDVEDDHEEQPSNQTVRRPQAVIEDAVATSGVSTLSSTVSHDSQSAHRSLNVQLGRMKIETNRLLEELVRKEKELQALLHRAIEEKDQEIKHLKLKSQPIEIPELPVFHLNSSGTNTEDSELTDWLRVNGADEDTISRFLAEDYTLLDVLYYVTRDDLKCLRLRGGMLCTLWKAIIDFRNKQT
How it was run: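 Inhibitor added from a DMSO stock is incubated with enzyme on ice for 10 min. The reaction is started with ATP plus MgCl₂ in MOPS pH 7.2, and labeled and unlabeled ATP are combined.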

[4] = target: T3, Mitogen-activated protein kinase kinase kinase 5 (Homo sapiens) (UniProt Q99683); assay: Inhibition of human ASK1 using MBP as substrate assessed as residual activity at 10 uM incubated for 10 mins prior to ATP addition measured after 20 mins by liquid scintillation counting analysis
T3 sequence (whole entry): T2 sequence (Q99683 whole entry)

[5] = target: Hepatocyte growth factor receptor (Homo sapiens) (UniProt P08581); assay: Inhibition of human HGFR using KKKSPGEYVNIEFG as substrate assessed as residual activity at 10 uM incubated for 10 mins prior to ATP addition measured after 20 mins by liquid scintillation counting analysis
Chain of Hepatocyte growth factor receptor (Homo sapiens) (P08581 whole entry): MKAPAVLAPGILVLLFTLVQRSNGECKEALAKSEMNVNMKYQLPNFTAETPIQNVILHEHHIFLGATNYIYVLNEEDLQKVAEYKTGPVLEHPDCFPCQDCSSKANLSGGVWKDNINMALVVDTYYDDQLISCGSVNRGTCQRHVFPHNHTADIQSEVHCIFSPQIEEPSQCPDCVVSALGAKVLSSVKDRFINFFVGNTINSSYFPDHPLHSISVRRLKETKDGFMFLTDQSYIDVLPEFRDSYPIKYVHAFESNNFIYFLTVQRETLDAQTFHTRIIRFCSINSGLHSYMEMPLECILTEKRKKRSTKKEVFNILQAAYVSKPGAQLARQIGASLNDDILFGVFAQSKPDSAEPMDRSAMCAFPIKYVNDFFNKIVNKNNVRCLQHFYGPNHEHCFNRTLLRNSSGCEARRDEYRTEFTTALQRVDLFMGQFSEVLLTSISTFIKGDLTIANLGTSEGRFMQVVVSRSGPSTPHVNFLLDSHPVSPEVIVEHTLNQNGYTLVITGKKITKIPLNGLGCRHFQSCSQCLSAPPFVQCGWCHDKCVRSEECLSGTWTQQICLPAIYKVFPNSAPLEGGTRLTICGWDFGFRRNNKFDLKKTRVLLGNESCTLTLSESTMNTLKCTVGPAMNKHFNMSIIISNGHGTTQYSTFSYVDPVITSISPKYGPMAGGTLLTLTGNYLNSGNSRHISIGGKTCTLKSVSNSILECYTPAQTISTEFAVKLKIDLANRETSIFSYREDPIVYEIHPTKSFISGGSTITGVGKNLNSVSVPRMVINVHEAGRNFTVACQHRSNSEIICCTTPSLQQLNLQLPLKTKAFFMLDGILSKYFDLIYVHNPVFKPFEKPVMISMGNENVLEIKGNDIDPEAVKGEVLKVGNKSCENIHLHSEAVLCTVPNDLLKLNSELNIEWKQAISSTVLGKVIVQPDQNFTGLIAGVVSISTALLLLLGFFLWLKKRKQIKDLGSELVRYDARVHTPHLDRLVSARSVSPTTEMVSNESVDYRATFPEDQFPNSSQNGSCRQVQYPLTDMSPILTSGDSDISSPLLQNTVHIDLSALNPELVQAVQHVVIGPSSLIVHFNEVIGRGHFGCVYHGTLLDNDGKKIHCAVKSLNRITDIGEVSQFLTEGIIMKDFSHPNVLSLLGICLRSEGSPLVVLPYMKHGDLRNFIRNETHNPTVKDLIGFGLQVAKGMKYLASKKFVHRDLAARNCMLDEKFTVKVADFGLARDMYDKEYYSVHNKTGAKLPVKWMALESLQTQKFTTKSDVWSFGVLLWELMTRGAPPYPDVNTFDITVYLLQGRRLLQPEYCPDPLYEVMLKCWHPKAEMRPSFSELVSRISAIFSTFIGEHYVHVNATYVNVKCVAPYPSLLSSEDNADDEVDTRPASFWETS

[6] = target: Fibroblast growth factor receptor 1 (Homo sapiens) (UniProt P11362); assay: Inhibition of human FGFR1 using IGF-IRtide (12 to 527) as substrate assessed as residual activity at 10 uM incubated for 10 mins prior to ATP addition measured after 20 mins by liquid scintillation counting analysis
Chain of Fibroblast growth factor receptor 1 (Homo sapiens) (P11362 22-822 limits assumed): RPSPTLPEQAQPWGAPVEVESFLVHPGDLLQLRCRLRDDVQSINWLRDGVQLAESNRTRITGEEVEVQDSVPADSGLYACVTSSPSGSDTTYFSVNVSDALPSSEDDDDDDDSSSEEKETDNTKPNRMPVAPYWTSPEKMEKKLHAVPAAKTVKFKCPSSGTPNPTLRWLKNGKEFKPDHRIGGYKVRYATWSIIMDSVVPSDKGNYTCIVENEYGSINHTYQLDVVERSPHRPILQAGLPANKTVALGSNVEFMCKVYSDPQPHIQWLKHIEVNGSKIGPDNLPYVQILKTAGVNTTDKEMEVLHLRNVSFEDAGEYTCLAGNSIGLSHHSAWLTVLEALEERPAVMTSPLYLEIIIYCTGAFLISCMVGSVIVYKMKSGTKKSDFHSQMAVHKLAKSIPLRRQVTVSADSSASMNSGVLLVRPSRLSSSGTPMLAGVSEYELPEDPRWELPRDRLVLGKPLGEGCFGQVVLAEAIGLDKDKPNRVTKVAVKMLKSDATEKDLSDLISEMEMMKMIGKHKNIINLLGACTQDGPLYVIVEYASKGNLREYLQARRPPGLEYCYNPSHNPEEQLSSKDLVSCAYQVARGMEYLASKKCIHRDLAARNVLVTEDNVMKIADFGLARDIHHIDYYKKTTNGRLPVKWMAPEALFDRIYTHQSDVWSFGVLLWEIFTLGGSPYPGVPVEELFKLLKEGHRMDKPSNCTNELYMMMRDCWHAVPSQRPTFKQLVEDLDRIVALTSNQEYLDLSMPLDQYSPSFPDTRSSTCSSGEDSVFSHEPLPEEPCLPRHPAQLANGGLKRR

[7] = target: Casein kinase II (Homo sapiens) (UniProt P67870+P68400+P19784); assay: Inhibition of human CK2 using RRRDDDSDDD as substrate assessed as residual activity at 10 uM incubated for 10 mins prior to ATP addition measured after 20 mins by liquid scintillation counting analysis; assay type: protein-complex assay
[8] = target: Angiopoietin-1 receptor (Homo sapiens) (UniProt Q02763); assay: Inhibition of human Tie2 using TK substrate 2 as substrate assessed as residual activity at 10 uM incubated for 10 mins prior to ATP addition measured after 20 mins by liquid scintillation counting analysis
Chain of Angiopoietin-1 receptor (Homo sapiens) (Q02763 whole entry): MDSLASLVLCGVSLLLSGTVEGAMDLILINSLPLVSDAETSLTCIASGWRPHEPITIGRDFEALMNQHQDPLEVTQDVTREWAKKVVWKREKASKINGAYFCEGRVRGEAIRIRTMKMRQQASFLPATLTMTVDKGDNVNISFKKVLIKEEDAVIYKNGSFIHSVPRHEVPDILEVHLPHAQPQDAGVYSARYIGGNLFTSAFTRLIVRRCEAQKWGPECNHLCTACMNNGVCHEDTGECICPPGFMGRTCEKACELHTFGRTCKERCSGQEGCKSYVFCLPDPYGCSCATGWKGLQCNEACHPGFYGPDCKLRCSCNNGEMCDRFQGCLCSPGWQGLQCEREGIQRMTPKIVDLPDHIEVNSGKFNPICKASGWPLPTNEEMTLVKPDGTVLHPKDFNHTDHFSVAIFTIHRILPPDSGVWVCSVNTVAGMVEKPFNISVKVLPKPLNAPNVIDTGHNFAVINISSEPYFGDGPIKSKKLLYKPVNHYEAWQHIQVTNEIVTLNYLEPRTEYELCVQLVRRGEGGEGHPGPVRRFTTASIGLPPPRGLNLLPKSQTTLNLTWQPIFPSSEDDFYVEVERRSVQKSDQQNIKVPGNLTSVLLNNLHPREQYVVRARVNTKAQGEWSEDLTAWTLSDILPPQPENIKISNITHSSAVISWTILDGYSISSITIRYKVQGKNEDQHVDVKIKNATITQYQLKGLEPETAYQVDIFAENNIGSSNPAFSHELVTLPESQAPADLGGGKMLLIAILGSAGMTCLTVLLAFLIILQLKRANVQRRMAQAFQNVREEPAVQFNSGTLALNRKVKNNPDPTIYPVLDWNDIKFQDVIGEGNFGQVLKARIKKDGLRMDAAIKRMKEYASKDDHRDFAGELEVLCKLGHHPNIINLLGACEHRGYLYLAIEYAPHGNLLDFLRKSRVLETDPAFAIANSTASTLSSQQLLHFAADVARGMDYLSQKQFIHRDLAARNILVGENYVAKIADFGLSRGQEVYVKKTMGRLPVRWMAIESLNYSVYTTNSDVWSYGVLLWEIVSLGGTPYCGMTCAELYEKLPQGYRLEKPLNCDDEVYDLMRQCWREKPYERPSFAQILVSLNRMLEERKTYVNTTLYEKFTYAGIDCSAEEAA

[9] = target: T2, Mitogen-activated protein kinase kinase kinase 5; assay: Competitive inhibition of human ASK1 using MBP as substrate incubated for 10 mins prior to ATP addition measured after 20 mins by Lineweaver-Burk plot analysis
How it was run: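 ASK1 activity with MBP substrate and γ-³²P-ATP. Enzyme and substrate sit in MOPS pH 7.2 buffer (EGTA, EDTA, DTT, BSA, β-glycerophosphate). Inhibitor from a DMSO stock is pre-mixed with them on ice for 10 min. The reaction starts with ATP/MgCl₂. Substrate concentration curves are run at several inhibitor levels, in triplicate, and analysed by Lineweaver–Burk linearized plots.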

IC50 [3] [nM]	SMILES	further results
200	O=C(O)CCCCCN1C(=O)/C(=C/c2ccc(-c3ccc(Br)cc3)o2)SC1=S	Activity [1]: 21%; Activity [2]: 65%; Activity [4]: 3%; Activity [5]: 7%; Activity [6]: 5%; Activity [7]: 34%; Activity [8]: 46%
> 33000	COC(=O)CCCN1C(=O)/C(=C/c2ccc(-c3ccc(Br)cc3)o2)SC1=S	
750	O=C(O)CCN1C(=O)/C(=C/c2ccc(-c3ccccc3Cl)o2)SC1=S	
350	O=C(O)CCCN1C(=O)/C(=C/c2ccc(-c3cccc(Cl)c3)o2)SC1=S	
750	CSCCC(C(=O)O)N1C(=O)/C(=C/c2ccc(-c3ccc(Cl)c(Cl)c3)o2)SC1=S (configuration not stated)	
500	CCCC(C(=O)O)N1C(=O)/C(=C/c2ccc(-c3ccc(Br)cc3)o2)SC1=S (configuration not stated)	
3900	CCCC(C(=O)O)N1C(=O)/C(=C/c2ccc(-c3ccc(Cl)c(Cl)c3)o2)SC1=S (configuration not stated)	
750	CCC(C(=O)O)N1C(=O)/C(=C/c2ccc(-c3cccc(Cl)c3)o2)SC1=S (configuration not stated)	
200	O=C(O)CCCN1C(=O)/C(=C/c2ccc(-c3ccc(Br)cc3)o2)SC1=S	Activity [1]: 100%; Activity [2]: 92%; Activity [4]: 3%; Activity [5]: 51%; Activity [6]: 10%; Activity [7]: 28%; Activity [8]: 28%
2800	O=C(O)CC(C(=O)O)N1C(=O)/C(=C/c2ccc(-c3ccc(Br)cc3)o2)SC1=S (configuration not stated)	
650	CC(C(=O)O)N1C(=O)/C(=C/c2ccc(-c3ccc(Cl)c(Cl)c3)o2)SC1=S (configuration not stated)	Activity [1]: 14%; Activity [2]: 46%; Activity [4]: 3%; Activity [5]: 65%; Activity [6]: 88%; Ki [9]: 340 nM; Activity [7]: 34%; Activity [8]: 29%
500	CCC(C(=O)O)N1C(=O)/C(=C/c2ccc(-c3cc(Cl)ccc3Cl)o2)SC1=S (configuration not stated)	
650	O=C(O)CCN1C(=O)/C(=C/c2ccc(-c3ccc([N+](=O)[O-])cc3)o2)SC1=S	
1800	CCCC(C(=O)O)N1C(=O)/C(=C/c2ccc(-c3ccc([N+](=O)[O-])cc3)o2)SC1=S (configuration not stated)	
1000	O=C(O)CC(C(=O)O)N1C(=O)/C(=C/c2ccc(-c3c(Cl)cccc3Cl)o2)SC1=S (configuration not stated)	
800	CCOC(=O)c1ccc(-c2ccc(/C=C3\SC(=S)N(C(CC(=O)O)C(C)=O)C3=O)o2)cc1 (configuration not stated)	
500	CCC(C(=O)O)N1C(=O)/C(=C/c2ccc(-c3ccc(Br)cc3)o2)SC1=S (configuration not stated)	
1800	CCc1ccc(-c2ccc(/C=C3\SC(=S)N(C(CC(=O)O)C(=O)O)C3=O)o2)cc1 (configuration not stated)	
1000	O=C(O)CCN1C(=O)/C(=C/c2ccc(-c3cccc(Cl)c3)o2)SC1=S	

Second part, the molecule before the results:

SMILES	IC50 [3] [nM]	further results
O=C(O)CCN1C(=O)/C(=C/c2ccc(-c3ccccc3F)o2)SC1=S	300	Activity [1]: 39%; Activity [2]: 87%; Activity [4]: 2.5%; Activity [5]: 32%; Activity [6]: 22%; Activity [7]: 56%; Activity [8]: 44%
O=C1/C(=C/c2ccc(-c3ccc(Cl)c(Cl)c3)o2)SC(=S)N1c1ccc(F)cc1	> 33000	
O=C(O)c1ccc(N2C(=O)/C(=C/c3cccnc3)SC2=S)cc1	> 33000	
O=C(O)CCCCCN1C(=O)/C(=C/c2ccc(-c3ccccc3Cl)o2)SC1=S	500	
O=C(O)CN1C(=O)/C(=C/c2ccncc2)SC1=S	> 33000	
COC(=O)c1ccc(/C=C2\SC(=S)N(c3ccc(O)c(C(=O)O)c3)C2=O)cc1	> 33000	
O=C(O)C(Cc1ccccc1)N1C(=O)/C(=C/c2ccncc2)SC1=S (configuration not stated)	> 33000	
O=C1NC(=S)S/C1=C\c1ccc(-c2ccccc2[N+](=O)[O-])o1	> 33000	
O=C(O)CCCN1C(=O)/C(=C/c2ccc(-c3ccccc3Cl)o2)SC1=S	300	Activity [1]: 14%; Activity [2]: 41%; Activity [4]: 3.5%; Activity [5]: 25%; Activity [6]: 16%; Activity [7]: 15%; Activity [8]: 22%
COC(=O)CCCN1C(=O)/C(=C/c2ccc(-c3ccccc3F)o2)SC1=S	> 33000	
O=C(O)CN1C(=O)/C(=C/c2ccc(-c3ccccc3Cl)o2)SC1=S	1250	
O=C1/C(=C/c2ccco2)SC(=S)N1c1cccnc1	> 33000	
O=C(O)CCCN1C(=O)/C(=C/c2ccc(-c3cc(Cl)ccc3Cl)o2)SC1=S	350	
O=C(O)CCCN1C(=O)/C(=C/c2ccc(-c3c(Cl)cccc3Cl)o2)SC1=S	500	
O=C(O)CCCN1C(=O)/C(=C/c2ccc(-c3ccccc3F)o2)SC1=S	3000	
O=C(O)CN1C(=O)/C(=C/c2ccco2)SC1=S	> 33000	
O=C(O)CCCCCN1C(=O)/C(=C/c2ccc(-c3cccc(C(F)(F)F)c3)o2)SC1=S	500	
O=C1/C(=C/c2ccc(Cl)cc2Cl)SC(=S)N1Nc1ccccc1	> 33000	
O=C1NC(=S)S/C1=C\c1cccc(Br)c1	> 33000	
O=C1/C(=C/c2ccc(-c3ccc(Br)cc3)o2)SC(=S)N1c1cccc(O)c1	2000	
O=C1NC(=S)S/C1=C\c1cccnc1	> 33000	
O=C(O)CN1C(=O)/C(=C/c2ccc(-c3ccccc3F)o2)SC1=S	3000	
